In ChEMBL document CHEMBL4732167, “Structure based design, synthesis, and biological evaluation of imidazole derivatives targeting dihydropteroate synthase enzyme” (Bioorg Med Chem Lett, 2021):
Values after ≈ are worked out from the molar mass of the structure shown.

Test system: not listed separately
Assay: Antioxidant activity assessed as hydrogen peroxide radical scavenging activity at 25 ug/ml (reference value: 23.6 to 43.1 %)
Format: functional
Conditions: dose 25.0 µg/ml
How it was run: (§1)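 Hydrogen peroxide scavenging was measured across a compound series of 0, 25, 50, 75 and 100 µg/ml.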

SMILES | Activity [%]
COc1ccc(-n2c(SCC(=O)Nc3ccc(OC(=O)c4ccco4)cc3)nc(C)c2C(C)=O)cc1 | 59.3
COc1ccc(COc2ccc(NC(=O)CSc3nc(C)c(C(C)=O)n3-c3ccc(Br)cc3)cc2)cc1 | 47

Test system: Plasmodium falciparum
Assay: Antimalarial activity against Plasmodium falciparum assessed as parasite growth inhibition
Format: functional, organism-based
Conditions: not given

SMILES | IC50 [µg/mL]
COc1ccc(-n2c(SCC(=O)Nc3ccc(OC(=O)c4ccco4)cc3)nc(C)c2C(C)=O)cc1 | 0.78 (≈ 1.54 µM)
COc1ccc(COc2ccc(NC(=O)CSc3nc(C)c(C(C)=O)n3-c3ccc(Br)cc3)cc2)cc1 | 1.25 (≈ 2.15 µM)

Test system: Mycobacterium tuberculosis
Assay: Antibacterial activity against Mycobacterium tuberculosis H37Rv assessed as bacterial growth inhibition
Format: functional
Conditions: not given

SMILES | MIC [µg/mL]
COc1ccc(-n2c(SCC(=O)Nc3ccc(OC(=O)c4ccco4)cc3)nc(C)c2C(C)=O)cc1 | 62.5 (≈ 124 µM)
COc1ccc(COc2ccc(NC(=O)CSc3nc(C)c(C(C)=O)n3-c3ccc(Br)cc3)cc2)cc1 | 250 (≈ 431 µM)

Test system: not listed separately
Assay: Antioxidant activity assessed as hydrogen peroxide radical scavenging activity at 75 ug/ml (reference value: 23.6 to 43.1 %)
Format: functional
Conditions: dose 75.0 µg/ml
How it was run: as §1

SMILES | Activity [%]
COc1ccc(-n2c(SCC(=O)Nc3ccc(OC(=O)c4ccco4)cc3)nc(C)c2C(C)=O)cc1 | 81
COc1ccc(COc2ccc(NC(=O)CSc3nc(C)c(C(C)=O)n3-c3ccc(Br)cc3)cc2)cc1 | 71

Test system: Pseudomonas aeruginosa
Assay: Antibacterial activity against Pseudomonas aeruginosa MTCC 1688 assessed as bacterial growth inhibition
Format: functional
Conditions: not given

SMILES | MIC [µg/mL]
COc1ccc(-n2c(SCC(=O)Nc3ccc(OC(=O)c4ccco4)cc3)nc(C)c2C(C)=O)cc1 | 100 (≈ 198 µM)
COc1ccc(COc2ccc(NC(=O)CSc3nc(C)c(C(C)=O)n3-c3ccc(Br)cc3)cc2)cc1 | 50 (≈ 86.1 µM)

Test system: not listed separately
Assay: Antioxidant activity assessed as DPPH radical scavenging activity at 25 ug/ml (reference value: 22 to 40.2 %)
Format: functional
Conditions: dose 25.0 µg/ml
How it was run: (§2)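 DPPH radical scavenging was measured at 0, 25, 50, 75 and 100 µg/ml of each compound. Ascorbic acid was the reference.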

SMILES | Activity [%]
COc1ccc(-n2c(SCC(=O)Nc3ccc(OC(=O)c4ccco4)cc3)nc(C)c2C(C)=O)cc1 | 32.5
COc1ccc(COc2ccc(NC(=O)CSc3nc(C)c(C(C)=O)n3-c3ccc(Br)cc3)cc2)cc1 | 34.8

Test system: Escherichia coli
Assay: Antibacterial activity against Escherichia coli MTCC 443 assessed as bacterial growth inhibition
Format: functional
Conditions: not given

SMILES | MIC [µg/mL]
COc1ccc(-n2c(SCC(=O)Nc3ccc(OC(=O)c4ccco4)cc3)nc(C)c2C(C)=O)cc1 | 125 (≈ 247 µM)
COc1ccc(COc2ccc(NC(=O)CSc3nc(C)c(C(C)=O)n3-c3ccc(Br)cc3)cc2)cc1 | 125 (≈ 215 µM)

Test system: Streptococcus pyogenes
Assay: Antibacterial activity against Streptococcus pyogenes MTCC 442 assessed as bacterial growth inhibition
Format: functional
Conditions: not given

SMILES | MIC [µg/mL]
COc1ccc(-n2c(SCC(=O)Nc3ccc(OC(=O)c4ccco4)cc3)nc(C)c2C(C)=O)cc1 | 125 (≈ 247 µM)
COc1ccc(COc2ccc(NC(=O)CSc3nc(C)c(C(C)=O)n3-c3ccc(Br)cc3)cc2)cc1 | 125 (≈ 215 µM)

Test system: Staphylococcus aureus
Assay: Antibacterial activity against Staphylococcus aureus MTCC 96 assessed as bacterial growth inhibition
Format: functional
Conditions: not given

SMILES | MIC [µg/mL]
COc1ccc(-n2c(SCC(=O)Nc3ccc(OC(=O)c4ccco4)cc3)nc(C)c2C(C)=O)cc1 | 250 (≈ 495 µM)
COc1ccc(COc2ccc(NC(=O)CSc3nc(C)c(C(C)=O)n3-c3ccc(Br)cc3)cc2)cc1 | 250 (≈ 431 µM)

Test system: not listed separately
Assay: Antioxidant activity assessed as nitric oxide radical scavenging activity at 100 ug/ml (reference value: 25.8 to 41.6 %)
Format: functional
Conditions: dose 100.0 µg/ml
How it was run: (§3)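 Nitric oxide radical scavenging was tested at 0, 25, 50, 75 and 100 µg/ml of compound.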

SMILES | Activity [%]
COc1ccc(-n2c(SCC(=O)Nc3ccc(OC(=O)c4ccco4)cc3)nc(C)c2C(C)=O)cc1 | 84.5
COc1ccc(COc2ccc(NC(=O)CSc3nc(C)c(C(C)=O)n3-c3ccc(Br)cc3)cc2)cc1 | 84.3

Test system: Enterococcus
Assay: Antibacterial activity against vancomycin-resistant Enterococcus assessed as inhibition of bacterial growth
Format: functional
Conditions: not given
How it was run: (§4)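 Growth inhibition of the drug-resistant strain was read out as the minimum inhibitory concentration (MIC), reported in µg/mL. The same protocol was also run on an ESBL strain.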

SMILES | MIC [µg/mL]
COc1ccc(-n2c(SCC(=O)Nc3ccc(OC(=O)c4ccco4)cc3)nc(C)c2C(C)=O)cc1 | 250 (≈ 495 µM)
COc1ccc(COc2ccc(NC(=O)CSc3nc(C)c(C(C)=O)n3-c3ccc(Br)cc3)cc2)cc1 | 250 (≈ 431 µM)

Test system: Bacteria
Assay: Antibacterial activity against ESBL-producing bacteria assessed as bacterial growth inhibition
Format: functional
Conditions: not given
How it was run: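 Values are minimum inhibitory concentrations (MIC) in µg/mL, determined at an outside microbiology laboratory.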

SMILES | MIC [µg/mL]
COc1ccc(-n2c(SCC(=O)Nc3ccc(OC(=O)c4ccco4)cc3)nc(C)c2C(C)=O)cc1 | 500 (≈ 989 µM)
COc1ccc(COc2ccc(NC(=O)CSc3nc(C)c(C(C)=O)n3-c3ccc(Br)cc3)cc2)cc1 | 250 (≈ 431 µM)

Test system: not listed separately
Assay: Antioxidant activity assessed as nitric oxide radical scavenging activity at 25 ug/ml (reference value: 25.8 to 41.6 %)
Format: functional
Conditions: dose 25.0 µg/ml
How it was run: as §3

SMILES | Activity [%]
COc1ccc(-n2c(SCC(=O)Nc3ccc(OC(=O)c4ccco4)cc3)nc(C)c2C(C)=O)cc1 | 37.7
COc1ccc(COc2ccc(NC(=O)CSc3nc(C)c(C(C)=O)n3-c3ccc(Br)cc3)cc2)cc1 | 51.7

Test system: Candida albicans
Assay: Antifungal activity against Candida albicans MTCC 227 assessed as fungal growth inhibition
Format: functional
Conditions: not given

SMILES | MFC [µg/mL]
COc1ccc(-n2c(SCC(=O)Nc3ccc(OC(=O)c4ccco4)cc3)nc(C)c2C(C)=O)cc1 | 250 (≈ 495 µM)
COc1ccc(COc2ccc(NC(=O)CSc3nc(C)c(C(C)=O)n3-c3ccc(Br)cc3)cc2)cc1 | 500 (≈ 861 µM)

Test system: not listed separately
Assay: Antioxidant activity assessed as nitric oxide radical scavenging activity at 50 ug/ml (reference value: 25.8 to 41.6 %)
Format: functional
Conditions: dose 50.0 µg/ml
How it was run: as §3

SMILES | Activity [%]
COc1ccc(-n2c(SCC(=O)Nc3ccc(OC(=O)c4ccco4)cc3)nc(C)c2C(C)=O)cc1 | 59.3
COc1ccc(COc2ccc(NC(=O)CSc3nc(C)c(C(C)=O)n3-c3ccc(Br)cc3)cc2)cc1 | 65.4

Test system: not listed separately
Assay: Antioxidant activity assessed as hydrogen peroxide radical scavenging activity at 50 ug/ml (reference value: 23.6 to 43.1 %)
Format: functional
Conditions: dose 50.0 µg/ml
How it was run: as §1

SMILES | Activity [%]
COc1ccc(-n2c(SCC(=O)Nc3ccc(OC(=O)c4ccco4)cc3)nc(C)c2C(C)=O)cc1 | 69.9
COc1ccc(COc2ccc(NC(=O)CSc3nc(C)c(C(C)=O)n3-c3ccc(Br)cc3)cc2)cc1 | 60.7

Test system: not listed separately
Assay: Antioxidant activity assessed as nitric oxide radical scavenging activity at 75 ug/ml (reference value: 25.8 to 41.6 %)
Format: functional
Conditions: dose 75.0 µg/ml
How it was run: as §3

SMILES | Activity [%]
COc1ccc(-n2c(SCC(=O)Nc3ccc(OC(=O)c4ccco4)cc3)nc(C)c2C(C)=O)cc1 | 78.9
COc1ccc(COc2ccc(NC(=O)CSc3nc(C)c(C(C)=O)n3-c3ccc(Br)cc3)cc2)cc1 | 75.3

Test system: not listed separately
Assay: Antioxidant activity assessed as hydrogen peroxide radical scavenging activity at 100 ug/ml (reference value: 23.6 to 43.1 %)
Format: functional
Conditions: dose 100.0 µg/ml
How it was run: as §1

SMILES | Activity [%]
COc1ccc(-n2c(SCC(=O)Nc3ccc(OC(=O)c4ccco4)cc3)nc(C)c2C(C)=O)cc1 | 90
COc1ccc(COc2ccc(NC(=O)CSc3nc(C)c(C(C)=O)n3-c3ccc(Br)cc3)cc2)cc1 | 84.3

Test system: Aspergillus clavatus
Assay: Antifungal activity against Aspergillus clavatus MTCC 1323 assessed as fungal growth inhibition
Format: functional
Conditions: not given

SMILES | MFC [µg/mL]
COc1ccc(-n2c(SCC(=O)Nc3ccc(OC(=O)c4ccco4)cc3)nc(C)c2C(C)=O)cc1 | > 1000
COc1ccc(COc2ccc(NC(=O)CSc3nc(C)c(C(C)=O)n3-c3ccc(Br)cc3)cc2)cc1 | 1000 (≈ 1720 µM)

Test system: Aspergillus niger
Assay: Antifungal activity against Aspergillus niger MTCC 282 assessed as fungal growth inhibition
Format: functional
Conditions: not given

SMILES | MFC [µg/mL]
COc1ccc(-n2c(SCC(=O)Nc3ccc(OC(=O)c4ccco4)cc3)nc(C)c2C(C)=O)cc1 | > 1000
COc1ccc(COc2ccc(NC(=O)CSc3nc(C)c(C(C)=O)n3-c3ccc(Br)cc3)cc2)cc1 | > 1000

Test system: not listed separately
Assay: Antioxidant activity assessed as DPPH radical scavenging activity at 50 ug/ml (reference value: 22 to 40.2 %)
Format: functional
Conditions: dose 50.0 µg/ml
How it was run: as §2

SMILES | Activity [%]
COc1ccc(-n2c(SCC(=O)Nc3ccc(OC(=O)c4ccco4)cc3)nc(C)c2C(C)=O)cc1 | 47.1
COc1ccc(COc2ccc(NC(=O)CSc3nc(C)c(C(C)=O)n3-c3ccc(Br)cc3)cc2)cc1 | 41.3

Test system: not listed separately
Assay: Antioxidant activity assessed as DPPH radical scavenging activity at 75 ug/ml (reference value: 22 to 40.2 %)
Format: functional
Conditions: dose 75.0 µg/ml
How it was run: as §2

SMILES | Activity [%]
COc1ccc(-n2c(SCC(=O)Nc3ccc(OC(=O)c4ccco4)cc3)nc(C)c2C(C)=O)cc1 | 66.2
COc1ccc(COc2ccc(NC(=O)CSc3nc(C)c(C(C)=O)n3-c3ccc(Br)cc3)cc2)cc1 | 59.7

Test system: not listed separately
Assay: Antioxidant activity assessed as DPPH radical scavenging activity at 100 ug/ml (reference value: 22 to 40.2 %)
Format: functional
Conditions: dose 100.0 µg/ml
How it was run: as §2

SMILES | Activity [%]
COc1ccc(-n2c(SCC(=O)Nc3ccc(OC(=O)c4ccco4)cc3)nc(C)c2C(C)=O)cc1 | 85.2
COc1ccc(COc2ccc(NC(=O)CSc3nc(C)c(C(C)=O)n3-c3ccc(Br)cc3)cc2)cc1 | 73.2

Test system: Staphylococcus aureus
Assay: Antibacterial activity against methicillin-resistant Staphylococcus aureus assessed as inhibition of bacterial growth
Format: functional
Conditions: not given
How it was run: as §4

SMILES | MIC [µg/mL]
COc1ccc(-n2c(SCC(=O)Nc3ccc(OC(=O)c4ccco4)cc3)nc(C)c2C(C)=O)cc1 | 500 (≈ 989 µM)
COc1ccc(COc2ccc(NC(=O)CSc3nc(C)c(C(C)=O)n3-c3ccc(Br)cc3)cc2)cc1 | 500 (≈ 861 µM)
